From ChEMBL document CHEMBL3779809, “Bioactive Enmein-Type ent-Kaurane Diterpenoids from Isodon phyllostachys” (J Nat Prod, 2016)

What was measured:
[1] = Cytotoxicity against human HL60 cells assessed growth inhibition at 40 uM after 48 hrs by MTS assay relative to control; assay type: functional; conditions: HL-60, 48 h, read-out: GI
Method in brief: (§1)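 Cultured in RPMI-1640 or DMEM with 10% FBS at 37 °C under 5% CO2. Cells seeded, given 12 h at 37 °C, then treated with compound at 40 μM for 48 h. Growth inhibition measured by MTS assay (formazan colorimetry).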

[2] = Cytotoxicity against human SMMC7721 cells assessed growth inhibition at 40 uM after 48 hrs by MTS assay relative to control; assay type: functional; conditions: SMMC-7721, 48 h, read-out: GI; method in brief: as §1
[3] = Cytotoxicity against human HL60 cells assessed as cell viability after 48 hrs by MTS assay; assay type: functional, cell-based; conditions: HL-60, 48 h
Method in brief: (§2)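 Cells grown in RPMI-1640 or DMEM with 10% FBS at 37 °C, 5% CO2. Seeded, incubated 12 h, then exposed to a range of concentrations in triplicate for 48 h. Viability read by MTS reduction to formazan. IC50 calculated by Reed and Muench method; cis-platin positive control.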

[4] = Cytotoxicity against human SMMC7721 cells assessed as cell viability after 48 hrs by MTS assay; assay type: functional, cell-based; conditions: SMMC-7721, 48 h; method in brief: as §2
MCF7 = test: Cytotoxicity against human MCF7 cells assessed as cell viability after 48 hrs by MTS assay; assay type: functional, cell-based; conditions: MCF7, 48 h; method in brief: as §2
RAW264.7 = test: Inhibition of LPS-induced NO production in mouse RAW264.7 cells at 25 uM preincubated with compound followed by LPS challenge measured after 18 hrs by Griess method; assay type: functional, cell-based
Method in brief: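 RAW264.7 macrophages seeded at 2 × 10^5 cells/well and treated with serial compound dilutions (maximum 25 μM), then stimulated with LPS 1 μg/mL for 18 h. Supernatant nitrite measured with Griess reagents, absorbance 550 nm. MG-132 positive control. Viability checked in parallel by MTT to exclude cytotoxic interference.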

SW480 = test: Cytotoxicity against human SW480 cells assessed as cell viability after 48 hrs by MTS assay; assay type: functional, cell-based; conditions: SW480, 48 h; method in brief: as §2
A549 [5] = test: Cytotoxicity against human A549 cells assessed growth inhibition at 40 uM after 48 hrs by MTS assay relative to control; assay type: functional; conditions: A549, 48 h, read-out: GI; method in brief: as §1
A549 [6] = test: Cytotoxicity against human A549 cells assessed as cell viability after 48 hrs by MTS assay; assay type: functional, cell-based; conditions: A549, 48 h; method in brief: as §2

Structure (SMILES)	IC50 (RAW264.7) [µM]	inhibition of growth at 40 µM [1] [%]	inhibition of growth at 40 µM [2] [%]	IC50 [3] [µM]	IC50 [4] [µM]	IC50 (MCF7) [µM]	IC50 (SW480) [µM]	inhibition of growth at 40 µM (A549 [5]) [%]	IC50 (A549 [6]) [µM]
C=C1C(=O)[C@]23C[C@@H]1CC[C@H]2C12C(O)O[C@@H](OC)[C@@H]1C(C)(C)CC[C@@H]2OC3=O (stereo partly specified)	1.47	> 50	> 50	3	4.2	2.4	3.2	> 50	3.9
C=C1C(=O)[C@@]23C[C@@H]1C[C@H]1O[C@@H]4OC[C@]5([C@H](CCC(C)(C)[C@@H]45)OC2=O)[C@H]13	4.93	> 50	> 50	15.4	15.8	14	15.2	> 50	14
C=C1C(=O)[C@]23C[C@@H]1C[C@@H](O)[C@H]2[C@@]12CO[C@@H](O)[C@@H]1C(C)(C)CC[C@@H]2OC3=O	3.56	> 50	> 50	10.3	11.4	14	10.9	> 50	14.3
C=C1C(=O)[C@]23C[C@@H]1CC[C@H]2C12[C@@H](OC)O[C@@H](O)[C@@H]1C(C)(C)CC[C@@H]2OC3=O (stereo partly specified)	1.36	> 50	> 50	3.5	4.7	3.9	3.9	> 50	1.2

Continued by falling IC50 (RAW264.7), values first:

IC50 (RAW264.7) [µM]	Structure (SMILES)	inhibition of growth at 40 µM [1] [%]	inhibition of growth at 40 µM [2] [%]	IC50 [3] [µM]	IC50 [4] [µM]	IC50 (MCF7) [µM]	IC50 (SW480) [µM]	inhibition of growth at 40 µM (A549 [5]) [%]	IC50 (A549 [6]) [µM]
7.42	C=C1C(=O)[C@]23C[C@@H]1CC[C@H]2C12C(O)O[C@@H](O)[C@@H]1C(C)(C)CC[C@@H]2OC3=O (stereo partly specified)	> 50	> 50	16.8	31.8	> 40	14.8	> 50	39
3.53	C=C1C(=O)[C@]23C[C@@H]1CC[C@H]2C12CO[C@@H](O)[C@@H]1C(C)(C)[C@@H](O)C[C@@H]2OC3=O (stereo partly specified)	> 50	> 50	9.2	9.8	15.7	5.5	> 50	13.3
3.51	C=C1C(=O)[C@]23C[C@@H]1C[C@@H](O)[C@H]2C12CO[C@@H]4OC[C@](C)(CC[C@@H]1OC3=O)[C@@H]42 (stereo partly specified)	> 50	> 50	14.3	12.5	13.7	> 40	> 50	10.2
1.56	C=C1C(=O)[C@]23C[C@@H]1CC[C@H]2C12[C@H](OC)O[C@@H](O)[C@@H]1C(C)(C)CC[C@@H]2OC3=O (stereo partly specified)	> 50	> 50	3.2	5	3.2	4.6	> 50	3.4
0.74	C=C1C(=O)[C@]23C[C@@H]1CC[C@H]2[C@@]12CO[C@@H](O)[C@@H]1C(C)(C)CC[C@@H]2OC3=O	> 50	> 50	2.1	3.3	3.4	1.7	> 50	2.1
